Screening results deposited in PubChem BioAssay by Broad Institute.
Rows were chosen to be rich in hits. Some 2.1% of all compounds tested hit in one or more screens of this group.
miR-122 sensor – miR-122 Renilla sensor signal increase in Huh7, primary screen, miR-122 inhibitor project, cell-based, single point, plate reader. Huh7 miR-122 Renilla luciferase sensor, 48 h; neutral wells = 0, positive control = 100. activation (reporter increase), % at 12.5 µM. actives 0.3% (n = 340,000). AID 602342, 2012;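 active = mean replicate activation score at least 90 and every replicate individually at or above 90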;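 also: higher luciferase means less miR-122 activity so hits act as miR-122 inhibitors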
CAL PDZ FP-1 – untagged CAL PDZ binding inhibitors, primary screen, biochemical, fluorescence polarization, HTS; Golgi-associated PDZ and coiled-coil motif-containing protein (Homo sapiens), Q9HD26; purified CAL PDZ, TMR-peptide fluorescence polarization, 1 h; inhibition, % at 24.9 µM; actives 0.92% (n = 300,000);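 active = mean inhibition of at least 30% with at least half of replicates also reaching 30%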;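 also: 0% = DMSO neutral control and 100% = excess unlabeled competitor peptide PRC23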
SR-BI DiI inh – inhibitors of SR-BI mediated HDL lipid uptake, primary screen, ldlA[mSR-BI] cells, fluorescence, single point | Scavenger receptor class B member 1 (Mus musculus), Q61009 | ldlA[mSR-BI] CHO cells, DiI-HDL uptake fluorescence, 3 h | inhibition, % at 12.5 µM | actives 0.96% (n = 320,000);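 active = mean replicate inhibition of at least 70% and a set share of replicates each scoring 70 or more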;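 also: 0% = median of neutral control wells and 100% = median of positive control wells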
Target sequence (Q61009 whole entry, looked up): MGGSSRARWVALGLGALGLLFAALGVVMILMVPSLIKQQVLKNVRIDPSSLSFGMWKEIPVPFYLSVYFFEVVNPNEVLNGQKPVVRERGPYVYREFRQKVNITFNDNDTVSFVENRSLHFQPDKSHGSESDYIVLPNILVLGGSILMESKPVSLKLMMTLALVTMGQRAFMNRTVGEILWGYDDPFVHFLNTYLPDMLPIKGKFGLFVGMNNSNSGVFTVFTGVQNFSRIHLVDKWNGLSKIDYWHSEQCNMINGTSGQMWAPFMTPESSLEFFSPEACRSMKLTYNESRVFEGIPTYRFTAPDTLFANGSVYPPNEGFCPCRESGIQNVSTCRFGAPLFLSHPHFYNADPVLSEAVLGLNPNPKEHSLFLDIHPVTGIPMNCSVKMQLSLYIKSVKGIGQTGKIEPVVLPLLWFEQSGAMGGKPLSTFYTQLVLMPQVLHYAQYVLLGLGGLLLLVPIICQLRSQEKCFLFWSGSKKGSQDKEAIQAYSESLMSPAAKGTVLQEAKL
SR-BI DiI-HDL act – activators of SR-BI mediated DiI-HDL uptake, primary screen, ldlA[mSR-BI] CHO cells, DiI fluorescence | 3 h; 100 = double the neutral-control signal | activation, % at 12.5 µM | actives 0.096% (n = 320,000) | AID 504775, 2011;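 active = mean replicate activation of at least 60% and every replicate at or above 60%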;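 also: 0% = median plate neutral-control signal and 100% = twice that signal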
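Assay system: CHO ldlA[mSR-BI] cells, LDL receptor-null, SR-BI overexpressing; medium: Ham's F12 with 0.5% BSA, HEPES 25 mM, pH 7.4; also added: DiI-HDL 10 µg/mL; timing: 3 h uptake period with compound, 37 °C; signal: DiI fluorescence, bottom read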
ARNT-TACC3 inh – disruptors of ARNT/TACC3 protein interaction, primary screen, biochemical, AlphaScreen, single concentration; Transforming acidic coiled-coil-containing protein 3 (Homo sapiens), Q9Y6A5; AlphaScreen His-ARNT PAS-B/GST-TACC3 binding, luminescence; TACC3 fragment carries E629A point mutation; AID 623870, 2012; actives 0.66% (n = 390,000); inhibition, % at 9.99 µM;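 active = mean inhibition of replicates at least 50% and at least half of replicates each reaching 50%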;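 also: 0% = complete ARNT plus TACC3 wells and 100% = ARNT alone without TACC3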
CAL PDZ FP-2 – CAL PDZ peptide-binding inhibitors, primary screen, biochemical, fluorescence polarization, Cer-tagged CAL PDZ, HTS; actives 0.02% (n = 330,000); purified CAL PDZ, TMR-peptide fluorescence polarization, 1 h; inhibition, % at 20 µM; AID 504414, 2011;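 active = highest replicate inhibition of at least 40%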;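 also: plate controls were DMSO neutral control wells for no effect and unlabeled competitor peptide control wells for full effect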
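Test system: purified CerCALP PDZ construct; Compound dosing: one concentration, 20 µM compound; Also added: TMR-labelled reporter peptide T*-PRC34 bound in PDZ groove; Read-out: inhibition from polarization loss; Controls: unlabelled peptide and DMSO controls; Signal: FP readout, S and P plane fluorescence; Incubation: 1 h at RT.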
Numbers without * were called inactive; i = inactive; / = not tested or not shown; [ ] = remark or other dose.

SMILES	miR-122 sensor	CAL PDZ FP-1	SR-BI DiI inh	SR-BI DiI-HDL act	ARNT-TACC3 inh	CAL PDZ FP-2
O=C(O)/C=C/C(=O)Nc1ccc(O)cc1	2.5	-1.8	/	/	54.2*	0.8
Cc1ccc(NC(=O)/C=C/c2ccc(S(=O)(=O)N3CCOCC3)cc2)cc1S(=O)(=O)N(C)C	-1.7	/	85.8*	-85.8	12.7	-5.3
CC(=O)NC(c1ccc(Cl)cc1)c1ccc2cccnc2c1O (stereo not drawn)	-16.5	-4.6	-35.0	35.0	26.8	-0.2
C[C@H](CO)N1C[C@H](C)[C@H](CN(C)C(=O)c2ccccc2F)Oc2cc(-c3ccccc3)ccc2S1(=O)=O	-8.2[16.7 µM]	/	/	/	/	/
Cc1cc2[nH]c(=S)[nH]c2cc1C	-2.7	-1.7	72.8*	-72.8	33.9	-1.4
O=C(C[C@@H]1C[C@H]2c3cc(NS(=O)(=O)c4ccccc4)ccc3O[C@H]2[C@H](CO)O1)NCC1CC1	1.2[16.7 µM]	/	/	/	2.8	/
N#C/C(=C/C1=C(N2CCOCC2)C(=C/c2ccc(Cl)cc2Cl)/CC1)C(=O)Nc1ccccc1F	/	-6.3	74.1*	-74.1	-0.4	-0.2
CCCC(=O)Nc1ccc2c(c1)C(=O)N(C)C[C@@H](OC)[C@H](C)CN(C(=O)c1ccccc1F)[C@H](C)CO2	-9.1[16.7 µM]	/	/	/	-1.5	/
N#Cc1c(=O)c2nc(NCc3ccccc3)ncc2n2ccccc12	-17.0	3.2	-9.2	9.2	53.1*	-2.4
CCCCNC(=O)c1cc2c(=O)n(CC)c3ccccc3c2s1	-1.0	-6.6	72.6*	-72.6	-2.1	-0.7
Cc1ccc(NS(=O)(=O)c2cc(NC(=O)c3cc4c(s3)CCCC4)ccc2C)c(C)c1	35.8	-3.9	82.8*	-82.8	4.3	-2.1
CO[C@H]1CN(C)C(=O)c2ccc(NS(=O)(=O)c3ccccc3F)cc2OC[C@H](C)NC[C@H]1C	/	/	/	/	-2.9	/
Cc1cc(NC(=O)c2sc(Nc3ccc(F)c(Cl)c3)nc2N)no1	-1.2	-3.0	87.0*	-87.0	1.1	-1.0
COc1ccc(C(=O)Nc2oc(-c3ccccc3)c(-c3ccccc3)c2C#N)cc1OC	-7.0	-3.6	81.6*	-81.6	-6.3	-0.5
CC(C)c1nnc(NC(=O)c2cnccn2)s1	-1.7	/	-12.0	12.0	49.6*	0.3
O=C(C[C@@H]1CC[C@@H]2[C@H](COC[C@@H](O)CN2C(=O)c2ccncc2)O1)NC1CCC1	-0.8[16.7 µM]	/	/	/	-5.4	/
CO[C@H]1CN(C)C(=O)c2ccc(NS(=O)(=O)c3cccc(F)c3)cc2OC[C@H](C)NC[C@H]1C	-24.7[16.7 µM]	/	/	/	-5.9	/
COc1ccc(Cl)cc1NC(=O)CN(C)CC(=O)N1CC(=O)Nc2ccccc21	8.3	-2.5	26.0	-26.0	21.4	-1.0
COc1cc(NC(=O)c2cc([N+](=O)[O-])ccc2NC(=O)CNCc2ccccn2)cc(OC)c1	/	0.1	/	/	37.8*	-1.6
Cc1cccc2c1nc(-c1ccccc1)n1cnnc21	4.1	-1.9	i	853.8*	-3.4	/
COc1ccccc1CNC(=O)C[C@@H]1C[C@H]2c3cc(NC(=O)CC4CC4)ccc3O[C@H]2[C@@H](CO)O1	-3.5[16.7 µM]	/	/	/	-0.9	/
CC(=O)N1CCC(=NNc2ncc(C(F)(F)F)cc2Cl)CC1	/	-2.4	-16.0	16.0	47.8*	-1.9
C[C@@H]1CN([C@@H](C)CO)C(=O)c2cc(NC(=O)NC3CCCCC3)ccc2O[C@@H](C)CCCCO[C@H]1CN(C)C(=O)Cc1ccccc1	-3.3[16.7 µM]	/	/	/	3.0	/
CC(C)(C)NC(=O)/C(=C/c1ccccc1F)NC(=O)c1ccc([N+](=O)[O-])cc1	-2.0	-3.9	-30.1	30.1	-6.8	0.5
CO[C@@H]1CN(C)C(=O)c2cc(NC(=O)Nc3ccc4c(c3)OCO4)ccc2OC[C@H](C)NC[C@@H]1C	/	/	/	/	-1.1	/
SMILES	miR-122 sensor	CAL PDZ FP-1	SR-BI DiI inh	SR-BI DiI-HDL act	ARNT-TACC3 inh	CAL PDZ FP-2
O=S1(=O)c2ccc(Br)cc2N2CCC[C@H]2CN1Cc1ccccc1	140.0*	-6.8	40.5	-40.5	-2.2	0.1
COc1ccccc1NC(=O)Nc1nc(CC(=O)Nc2ccc(OC)c(OC)c2)cs1	/	-2.3	82.3*	-82.3	15.7	-3.6
COc1ccc(NC(=O)Nc2ccc3c(c2)C(=O)N([C@@H](C)CO)C[C@@H](C)[C@@H](CN(C)C(=O)CCCN(C)C)OCCCC[C@H](C)O3)cc1	3.4[16.7 µM]	/	/	/	-7.9	/
O=C(OCc1cc(=O)oc2cc(O)ccc12)c1cc(S(=O)(=O)N2CCOCC2)ccc1F	/	-1.6	40.2	-40.2	2.8	-1.4
COc1ccc(S(=O)(=O)N(C)C[C@@H]2Oc3ccc(N(C)C)cc3C(=O)N([C@H](C)CO)C[C@H]2C)cc1	-4.2[16.7 µM]	/	/	/	-0.4	/
O=C(C1=C(O)C(=O)N(CCN2CCOCC2)C1c1cccc([N+](=O)[O-])c1)c1cccs1 (stereo not drawn)	/	-4.0	-13.8	13.8	/	-3.2
O=S(=O)(NCCCN1CCOCC1)c1ccc(Cl)s1	/	-5.4	/	/	-5.3	-0.7
O=C(C[C@H]1C[C@@H]2c3cc(NS(=O)(=O)c4ccc(F)cc4)ccc3O[C@@H]2[C@H](CO)O1)NCc1ccc(-c2ccccc2)cc1	-0.5[16.7 µM]	/	/	/	-2.4	/
CNC[C@@H]1OCCCC[C@H](C)Oc2ccc(NS(=O)(=O)c3ccc(OC)cc3)cc2C(=O)N([C@H](C)CO)C[C@@H]1C	5.4[16.7 µM]	/	/	/	/	/
C[C@H](NC(=O)C[C@H]1CC[C@@H](NC(=O)CN2CCOCC2)[C@H](CO)O1)c1ccccc1	-14.5[16.7 µM]	/	/	/	-3.2	/
O=C1CSC(=S)N1/N=C/c1cc(Br)c(O)c(Br)c1	-4.8	58.9*	8.3	-8.3	/	-10.4
COc1ccccc1NC(=O)CN1CCC(c2nc3ccccc3[nH]2)CC1	-5.5	/	-2.8	2.8	1.2	-1.1
CCN1C(=O)/C(=C2/C(=O)N3c4c(cc(OC(C)=O)cc42)C(C)=CC3(C)C)SC1=S	/	3.2	86.0*	-86.0	-0.6	-0.4
CCCc1ccc(C(=O)/C=C/N(C)C)cc1	-4.6	53.3*	-4.7	4.7	5.3	-3.8
COc1cc(OC)cc(-c2c(-c3ccc(F)cc3)c3cc(-c4ccc5[nH]ccc5c4)ccc3n2C)c1	8.8	-3.7	87.6*	-87.6	-5.1	1.4
C[C@@H]1CCCCO[C@@H](CN(C)C(=O)Nc2ccc(F)cc2)[C@H](C)CN([C@H](C)CO)C(=O)c2cc(NC(=O)Nc3ccc(F)cc3)ccc2O1	-12.1[16.7 µM]	/	/	/	9.2	/
